Reference: paper PMC5743405 (International Journal of Oncology, 2017)
Entries after “also recorded” stand apart in the source; their conditions may differ.

Key:
[1] = tested on: ADCYAP1R1; test: PathHunter β-arrestin; type: cell-based; conditions: 6 μM
Outline: (§1)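 β-Arrestin recruitment assay: the enzyme acceptor is fused to β-arrestin and the ED fragment to the GPCR. Recruitment restores β-galactosidase, read by chemiluminescence. % activity = 100% × (test − vehicle)/(max control ligand − vehicle). % inhibition = 100% × (1 − (test − vehicle)/(EC80 control − vehicle)). An agonist hit needs >30% activity and RLU > baseline + 3×SD. An antagonist hit needs >35% inhibition and RLU < EC80 RLU − 3×SD.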

[2] = tested on: ADRB2; test: PathHunter β-arrestin; type: cell-based; conditions: 6 μM
Outline: as §1

[3] = tested on: BRS3; test: PathHunter β-arrestin; type: cell-based; conditions: antagonist mode, 6 μM
Outline: as §1

[4] = tested on: CCKBR; test: PathHunter β-arrestin; type: cell-based; conditions: antagonist mode, 6 μM
Outline: as §1

[5] = tested on: CCR9; test: PathHunter β-arrestin; type: cell-based; conditions: 6 μM
Outline: (§2)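 Engineered cells express the receptor fused to one β-galactosidase fragment (ED) and β-arrestin fused to the complementing fragment (EA). Receptor activation recruits β-arrestin, which restores enzyme activity, and this is read by chemiluminescence (RLU). Agonist % activity is 100% × (test − vehicle)/(maximal control ligand − vehicle). Antagonist mode is challenged with an EC80 control agonist, and % inhibition is 100% × (1 − (test − vehicle)/(EC80 − vehicle)). Hits require >30% activity or >35% inhibition, plus a 3×SD RLU margin.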

[6] = tested on: CHRM5; test: PathHunter β-arrestin; type: cell-based; conditions: 6 μM
Outline: as §2

[7] = tested on: CNR1; test: PathHunter β-arrestin; type: cell-based; conditions: antagonist mode, 6 μM
Outline: as §2

[8] = tested on: CRHR2; test: PathHunter β-arrestin; type: cell-based; conditions: antagonist mode, 6 μM
Outline: as §2

[9] = tested on: CXCR1; test: PathHunter β-arrestin; type: cell-based; conditions: antagonist mode, 6 μM
Outline: as §2

[10] = tested on: DRD2S; test: PathHunter β-arrestin; type: cell-based; conditions: antagonist mode, 6 μM
Outline: as §2

[11] = tested on: EBI2; test: PathHunter β-arrestin; type: cell-based; conditions: antagonist mode, 6 μM
Outline: as §2

[12] = tested on: F2R; test: PathHunter β-arrestin; type: cell-based; conditions: agonist mode, 6 μM
Outline: as §2

[13] = tested on: GALR1; test: PathHunter β-arrestin; type: cell-based; conditions: 6 μM
Outline: as §2

[14] = tested on: GLP2R; test: PathHunter β-arrestin; type: cell-based; conditions: agonist mode, 6 μM
Outline: (§3)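 Vendor-run (DiscoveRx) PathHunter enzyme fragment complementation. β-Arrestin carries the EA fragment and the receptor carries ED; recruitment restores β-gal activity, read by chemiluminescence (RLU). Agonist % activity = vehicle-subtracted RLU relative to max control ligand (gpcrMAX) or to vehicle (orphanMAX). Antagonist % inhibition = 100% × (1 − vehicle-subtracted sample RLU / vehicle-subtracted EC80 agonist control RLU).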

[15] = tested on: HRH4; test: PathHunter β-arrestin; type: cell-based; conditions: antagonist mode, 6 μM
Outline: as §3

[16] = tested on: HTR2C; test: PathHunter β-arrestin; type: cell-based; conditions: 6 μM
Outline: as §3

[17] = tested on: MC1R; test: PathHunter β-arrestin; type: cell-based; conditions: 6 μM
Outline: as §3

[18] = tested on: MC3R; test: PathHunter β-arrestin; type: cell-based; conditions: 6 μM
Outline: as §3

[19] = tested on: NPSR1B; test: PathHunter β-arrestin; type: cell-based; conditions: agonist mode, 6 μM
Outline: as §3

[20] = tested on: NPY1R; test: PathHunter β-arrestin; type: cell-based; conditions: antagonist mode, 6 μM
Outline: as §3

[21] = tested on: OPRL1; test: PathHunter β-arrestin; type: cell-based; conditions: antagonist mode, 6 μM
Outline: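 GPCR-ED fusion and β-arrestin-EA fusion; arrestin recruitment restores β-galactosidase, read by chemiluminescence. Antagonist mode uses EC80 agonist challenge. % inhibition = 100 × (1 − (test − vehicle RLU)/(EC80 control − vehicle RLU)). Hit requires >35% inhibition and mean RLU below EC80 RLU − 3 × EC80 SD.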

[22] = tested on: P2RY1; test: PathHunter β-arrestin; type: cell-based; conditions: 6 μM
Outline: (§4)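 β-Arrestin recruitment to GPCR read by β-galactosidase fragment complementation and chemiluminescence. Agonist: % = 100 × (test − vehicle)/(max control ligand − vehicle), hit at >30% and RLU > baseline + 3 SD. Antagonist, against EC80 agonist: % inhibition = 100 × (1 − (test − vehicle)/(EC80 − vehicle)), hit at >35% and RLU < EC80 − 3 SD.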

[23] = tested on: P2RY4; test: PathHunter β-arrestin; type: cell-based; conditions: agonist mode, 6 μM
[24] = tested on: PROKR2; test: PathHunter β-arrestin; type: cell-based; conditions: antagonist mode, 6 μM
[25] = tested on: SSTR3; test: PathHunter β-arrestin; type: cell-based; conditions: 6 μM
Outline: as §4

[26] = tested on: nuclear receptor; test: PathHunter NHR assays, nhrMAX panel, agonist mode; type: cell-based; conditions: summary of Table IV
Outline: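 Enzyme fragment complementation: a ligand-activated NHR moves to the nucleus and recruits a steroid receptor co-activator peptide fusion, restoring β-galactosidase, read by chemiluminescence. Agonist interaction measured over 6 h. Hit requires >30% activity and mean RLU above baseline RLU + 3 × baseline SD.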

[27] = tested on: MUC5B; test: TriCEPS ligand-receptor capture; type: binding, human; conditions: 10 μg/ml PRP-1
[28] = tested on: MUC5B; test: RT2 qPCR primer assay, JJ012 cells; type: cell-based, human; conditions: 1 μg/ml PRP-1; heat map, vs nontreated control, technical triplicates
Outline: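 RNA extracted from treated and control JJ012 cells, checked by spectrophotometry and reverse transcribed. SYBR Green qPCR with custom primer assays on three samples in technical triplicates. Ct normalized to the average of GAPDH and ACTB. Fold change vs control by 2^−ΔΔCt, shown as a heat map of average Ct.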

**Q.** How did the “% Activity” value ([1]; agonist mode) turn out when Proline rich polypeptide 1 [PRP-1] was run?
**A.** 1%

**Q.** And the “% Inhibition” value ([1]; antagonist mode)?
**A.** −6%

**Q.** And the “% Activity” value ([2]; agonist mode)?
**A.** 3%

**Q.** And the “% Inhibition” value ([2]; antagonist mode)?
**A.** −3%

**Q.** What about the “% Inhibition” value [3] of the same substance?
**A.** 4%

**Q.** What about the “% Inhibition” value [4] of the same substance?
**A.** −3%

**Q.** And the “% Activity” value ([5]; agonist mode)?
**A.** 1%

**Q.** And the “% Inhibition” value ([5]; antagonist mode)?
**A.** −6%

**Q.** And the “% Activity” value ([6]; agonist mode)?
**A.** 5%

**Q.** And the “% Inhibition” value ([6]; antagonist mode)?
**A.** −4%

**Q.** What about the “% Inhibition” value [7] of the same substance?
**A.** 2%

**Q.** And the “% Inhibition” value [8]?
**A.** −2%

**Q.** What about the “% Inhibition” value [9] of the same substance?
**A.** −1%

**Q.** What about the “% Inhibition” value [10] of the same substance?
**A.** 6%

**Q.** What about the “% Inhibition” value [11] of the same substance?
**A.** −1%

**Q.** What about the “% Activity” value [12] of the same substance?
**A.** −2%

**Q.** And the “% Activity” value ([13]; agonist mode)?
**A.** 1%

**Q.** And the “% Inhibition” value ([13]; antagonist mode)?
**A.** −4%

**Q.** And the “% Activity” value [14]?
**A.** 1%

**Q.** What about the “% Inhibition” value [15] of the same substance?
**A.** −9%

**Q.** What about the “% Activity” value ([16]; agonist mode) of the same substance?
**A.** 1%

**Q.** And the “% Inhibition” value ([16]; antagonist mode)?
**A.** −3%

**Q.** What about the “% Activity” value ([17]; agonist mode) of the same substance?
**A.** −2%

**Q.** And the “% Inhibition” value ([17]; antagonist mode)?
**A.** −2%

**Q.** And the “% Activity” value ([18]; agonist mode)?
**A.** 3%

**Q.** What about the “% Inhibition” value ([18]; antagonist mode) of the same substance?
**A.** −6%

**Q.** And the “% Activity” value [19]?
**A.** 2%

**Q.** And the “% Inhibition” value [20]?
**A.** 4%

**Q.** And the “% Inhibition” value [21]?
**A.** −7%

**Q.** And the “% Activity” value ([22]; agonist mode)?
**A.** −1%

**Q.** What about the “% Inhibition” value ([22]; antagonist mode) of the same substance?
**A.** 1%

**Q.** And the “% Activity” value [23]?
**A.** −1%

**Q.** What about the “% Inhibition” value [24] of the same substance?
**A.** 8%

**Q.** And the “% Activity” value ([25]; agonist mode)?
**A.** 1%

**Q.** What about the “% Inhibition” value ([25]; antagonist mode) of the same substance?
**A.** −5%

**Q.** And the nuclear receptor agonism [26]?
**A.** neither that this peptide was agonist for orphan receptors (Table III) or agonist/antagonist for nuclear receptor

**Q.** And the binding partner detection [27]?
**A.** detected MUC5B as binding partner with 10 μg/ml PRP-1 treatment

**Q.** What about the gene expression [28] of the same substance?
**A.** high expression; also recorded: the most upregulation after the treatment with 1 μg/ml
